# Screening data from PubChem.
# Sampled rows, rich in hits. Any-hit rate of the full collection: about 2.2%.
# SUMO1 PPI mod = alters human SUMO1 binding to SIM partners | actives 0.33% (n = 360,000) | SUMO1 binding to a labelled peptide, TR-FRET, 1 h | P63165 | inhibition, % at 20 µM; in the data active means inhibition above about 37%
# Target sequence (P63165 whole entry, looked up): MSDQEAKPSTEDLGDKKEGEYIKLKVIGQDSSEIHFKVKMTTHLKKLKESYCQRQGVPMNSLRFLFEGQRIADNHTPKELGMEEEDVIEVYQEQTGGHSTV
# STEP inh = STEP (human) phosphatase inhibition; P54829; recombinant STEP, OMFP fluorogenic substrate, fluorescence; inhibition, % at 20 µM; actives 0.25% (n = 360,000);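 active means inhibition at 20 µM, scaled per plate between control wells, above about 37%, limit read from the data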;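 further: 0% = DMSO with enzyme and substrate and 100% = substrate only without enzyme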
#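 System: STEP phosphatase, cell-free reaction; Buffer or medium: Bis-Tris pH 6.0 buffer with DTT, detergent; Incubation: 20 min at room temperature, dark; Measured by: fluorescence, 480/540 nm.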
# DNMT1 block = DNMT1 (human) enzyme inhibition | DNMT1 molecular beacon, Hinp1I cleavage, fluorescence | AID 588458 | actives 0.83% (n = 360,000) | P26358 | inhibition (reported as % activation of signal), % at 10 µM; in the data active means inhibition above about 50%
# LMPTP block = LMPTP (human) inhibition; actives 0.22% (n = 360,000); AID 651560; recombinant LMPTP-A, OMFP fluorogenic substrate, fluorescence intensity; inhibition, % at 20 µM; P24666;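 active means compounds that cut the enzyme signal by at least half of the control window in the single-dose screen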;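 further: plate controls were DMSO wells with enzyme plus substrate for no effect and substrate without enzyme for full effect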
# Target sequence (P24666 whole entry, looked up): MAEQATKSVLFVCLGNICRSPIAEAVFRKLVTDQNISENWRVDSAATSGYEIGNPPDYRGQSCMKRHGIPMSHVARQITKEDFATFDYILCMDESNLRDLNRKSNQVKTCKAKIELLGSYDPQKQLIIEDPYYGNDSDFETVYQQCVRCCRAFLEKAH
#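 test system = LMPTP-A | amount = 0.625 nM LMPTP-A final | reagent = fluorogenic phosphatase substrate OMFP at 400 µM final | incubation = 50 min at room temperature | benchmarks = no-enzyme low control, uninhibited high control | medium = Bis-Tris pH 6.0, DTT, detergent | signal = fluorescence intensity of OMFP turnover product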
# Scp1 inh = Scp-1 (human) phosphatase inhibition; Recombinant Scp1, phosphopeptide, malachite green phosphate absorbance; AID 493091; inhibition, % at 20 µM; actives 0.88% (n = 340,000);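 active means inhibition above about 50% at 20 µM, limit read from the data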;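 further: plate controls were DMSO wells with enzyme for no effect and wells lacking enzyme for full effect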
# Target sequence (Q9GZU7 76-261 limits assumed): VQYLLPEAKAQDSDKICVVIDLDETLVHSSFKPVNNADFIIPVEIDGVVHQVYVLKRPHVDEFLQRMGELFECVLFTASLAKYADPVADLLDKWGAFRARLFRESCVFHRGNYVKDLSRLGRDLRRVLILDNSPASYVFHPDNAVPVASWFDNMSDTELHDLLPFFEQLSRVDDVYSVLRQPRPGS
#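 Times: enzyme reaction 45 min at room temperature, colour 5 min, stabilisation 30 min. Material: SCP-1 catalytic fragment, aa 76-261. Medium: Acidic Tris acetate buffer with magnesium and detergent. Signal: colorimetric free-phosphate detection, absorbance 630 nm. Read-out basis: % inhibition of SCP-1 phosphate liberation. Reagent: Phosphorylated 17-residue peptide substrate.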
# GRK2 inh = blocks RNA aptamer binding to human GRK2; actives 0.59% (n = 330,000); bead flow cytometry, FAM-aptamer displacement from GRK2; P25098; inhibition of aptamer binding, % at 10 µM;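 active means inhibition of aptamer binding above 40%, roughly 3 SD of noise, on plates passing a quality check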;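 further: median bead fluorescence of bound FAM aptamer so fluorescent compounds give negative values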
# DNMT1 interf DR = beacon fluorescence artifact, dose response counter-screen | molecular beacon fluorescence, spectral interference counter-screen | IC50, µM | shares compounds with DNMT1 block | AID 602382 | 200 tested, under 10 active; call rule not given here
# DNMT1 confirm = DNMT1 inhibition confirmation, single concentration; shares compounds with DNMT1 block; actives 8% (n = 2,300); DNMT1 molecular beacon HinP1I cleavage, fluorescence; inhibition, % at 10 µM;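 active means average inhibition of at least 30% in the single-concentration confirmation test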
# DNMT1 interf = counter-screen for DNMT1 inhibitors: spectral interference. shares compounds with DNMT1 block. AID 602387. DNMT1 molecular beacon spectral interference counterscreen, fluorescence 485/520. actives 1% (n = 2,300). activation (fluorescence interference), % at 10 µM;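 active means activation of at least 30% at 10 µM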;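 further: DNMT1 catalytic domain with a HinP1I cleavage step and a FAM/dabcyl DNA beacon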
# Starred values were filed as active, the others as inactive; . = no result shown.
SMILES,SUMO1 PPI mod,STEP inh,DNMT1 block,LMPTP block,Scp1 inh,GRK2 inh,DNMT1 confirm,DNMT1 interf,others
CCCNC(=O)C1(C)CCN(Cc2ccc(OC)c3ccccc23)C1 (stereo not drawn),-10,-1,-2,0,.,.,.,.,
Cc1nc(NCc2cccnc2)c2c3c(sc2n1)CCCC3,4,27,51*,4,-6,0,1,-5,
COC(=O)c1ccccc1NC(=O)c1cc[n+]([O-])cc1,-6,2,-1,-1,0,5,.,.,
Cc1nnc(NC(=O)c2cc(-c3ccco3)nc3ccccc23)s1,25,21,96*,27,.,91*,18,1,
COc1ccc(NC(=O)CCS(=O)(=O)c2ccc3c(c2)NC(=O)C(C)S3)cc1OC (stereo not drawn),3,-4,4,0,-5,0,.,.,
S=C(Nc1ccccc1Cl)NC1CCN(Cc2ccccc2)CC1,-1,-2,-2,-1,-3,1,.,.,
CCOc1ccc(S(=O)(=O)Nc2ccccc2SC)cc1,1,2,-6,2,-4,0,.,.,
O=C(NCc1ccccc1Cl)C1CCN(C(=O)c2ccc(F)cc2)CC1,2,-2,1,-1,.,.,.,.,
COc1ccc(C(=O)c2no[n+]([O-])c2C(=O)c2ccc(OC)cc2)cc1,18,6,9,1,-11,0,.,.,
CC(c1ccon1)N(C)C(=O)c1cccc(OC2CCN(S(C)(=O)=O)CC2)c1 (stereo not drawn),4,1,2,-1,.,.,.,.,
CC(C)(C)OC(=O)C[C@@H]1C/C=C\C[C@H](CC(=O)NCCO)C(=O)NC[C@@H](c2ccccc2)OC1=O,3,2,4,0,1,1,.,.,
S=c1[nH]nc(-c2ccncc2)n1/N=C/C=C/c1ccco1,27,1,63*,-1,8,4,4,3,
Clc1nc2ccccc2cc1/C=N/Nc1nc2ccccc2[nH]1,-9,6,55*,5,-10,0,2,-7,
COc1ccc2c3c([nH]c2c1)C(C)N(CCC(=O)NN)CC3 (stereo not drawn),-3,8,64*,0,-6,0,4,4,
CC(C)NC[C@@H](O)COc1cccc2ccccc12,-5,-2,-1,-1,4,0,.,.,
Cc1c(CCC(=O)O)c(=O)oc2cc3oc4c(c3cc12)CCCC4,14,-1,91*,0,-1,0,1,3,
O=C(O)c1ccc(-n2c(=O)c3ccccc3c3ccccc3c2=O)cc1,2,1,5,0,-8,4,.,.,
Cc1cccc(NC(=O)NCc2ccc3c(c2)cc(C)n3C)c1,-45,-2,57*,5,-6,31,0,1,
CCCCC(=O)Nc1ccc(C(=O)NNC(=S)NC(=O)c2ccco2)cc1,4,4,-3,-1,-16,0,.,.,
Clc1ccccc1-c1ccc(/C=N/Nc2nncc(-c3ccccc3)n2)o1,0,8,69*,4,-2,2,-1,-5,
Cc1ccc(NC(=O)CSc2sc3c(O)cc(=O)[nH]c3c2C#N)c(F)c1,39,4,9,-1,30,2,.,.,
COc1ccc(-c2ccc3sc4ccccc4c(=O)c3c2)cn1,19,7,56*,33,6,0,0,-5,
O=C(COc1ccc(Cl)cc1)Nc1ccc2oc(-c3ccncc3)nc2c1,-1,5,1,10,6,0,.,.,
Nc1c(C(=O)C2CC2)sc2nc(-c3ccccc3)cc(C(F)(F)F)c12,-6,-41,68*,1,-5,0,51*,37*,
CCC1Oc2nc(SC)nnc2-c2ccccc2N1C(=O)c1ccccc1 (stereo not drawn),-23,2,54*,0,-14,0,5,6,
SMILES,SUMO1 PPI mod,STEP inh,DNMT1 block,LMPTP block,Scp1 inh,GRK2 inh,DNMT1 confirm,DNMT1 interf,others
CCC(=O)Nc1nc2c(OC)ccc(OC)c2s1,3,1,-1,1,-5,2,.,.,
CC(C)(C)NC(=O)C1c2ccccc2OCC(=O)N1Cc1ccccn1 (stereo not drawn),4,.,.,-2,.,.,.,.,
O=C1C(=O)c2c(ccc3ccccc23)-c2ccccc21,61*,16,108*,43,101*,.,28,-10,DNMT1 interf DR=>99
Fc1cccc(Cc2c(-c3ccco3)nc3c4ccccc4ccn23)c1,13,-2,-21,4,.,.,.,.,
Cc1ccc(C)c(-c2cc(C(=O)Nc3cccnc3)c3ccccc3n2)c1,-5,0,-4,0,-3,0,.,.,
COc1ccc(Cl)cc1NC(=O)CN(C)C(=O)c1cc(-c2ccncc2)nc2ccccc12,-3,0,-7,1,1,0,.,.,
COC(=O)C[C@@H]1C=C[C@H](NC(=O)Cc2ccccn2)[C@@H](CO)O1,0,.,.,-2,.,.,.,.,
O=C(COc1ccc(Cl)cc1Cl)NC(=S)Nc1ccccc1C(=O)O,.,.,.,.,.,15,.,.,
CC(C)(C)CC(=O)Nc1cccc2c1CCCC2,2,0,61*,-1,-9,0,32*,3,DNMT1 interf DR=>99
Clc1ccc2nc(-c3ccco3)c(Cc3ccccc3)n2c1,5,-1,64*,7,.,.,5,3,
COC(=O)[C@@]12C[C@@H](CC(=O)NCC34CC5CC(CC(C5)C3)C4)C(=O)N(CCc3ccc(OC)c(OC)c3)C1=CCC(C)(C)C2,5,.,.,9,.,.,.,.,
COC(=O)C1=C(O)/C(=C\c2ccc(CNC(=O)C(=O)Nc3ccc(C)c(C)c3)o2)N=C1C,11,4,86*,8,-1,0,6,11,
C(=C\c1ccco1)/c1ccc2ccccc2n1,9,5,80*,57*,-7,5,7,3,
CC(C)NC(=O)C1C(c2ccc(C(F)(F)F)cc2)=Nc2ccccc2N1C(=O)c1cccc2ccccc12 (stereo not drawn),-19,.,.,2,.,.,.,.,
